Data as given in ChEMBL document CHEMBL3608292, “Synthesis and biological evaluation of novel myrtucommulones and structural analogues that target mPGES-1 and 5-lipoxygenase” (Eur J Med Chem, 2015).

Legend:
[1] = system: Jurkat; assay: Cytotoxicity against human Jurkat cells assessed as induction of cell death after 48 hrs by MTT assay; type: functional, cell-based
Method in brief: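 Jurkat T cells grown in RPMI 1640 with 10% heat-inactivated FCS, 10 mM HEPES, penicillin/streptomycin at 37 °C, 5% CO₂. Seeded at 2 × 10⁴ per well. Compounds or 0.3% DMSO vehicle added for 48 h. MTT then added until blue staining, cells lysed overnight in 10% SDS/20 mM HCl, absorbance read at 570 nm. Three to four independent experiments.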

[2] = biological target: T1, Polyunsaturated fatty acid 5-lipoxygenase (Homo sapiens, UniProt P09917); assay: Inhibition of recombinant human 5-LO expressed in Escherichia coli BL21 using arachidonic acid as substrate assessed as formation of all-trans isomer of LTB4, 5-H(P)ETE preincubated for 5 to 10 mins followed by substrate addition measured after 10 mins by HPLC analysis
T1 sequence (P09917 whole entry): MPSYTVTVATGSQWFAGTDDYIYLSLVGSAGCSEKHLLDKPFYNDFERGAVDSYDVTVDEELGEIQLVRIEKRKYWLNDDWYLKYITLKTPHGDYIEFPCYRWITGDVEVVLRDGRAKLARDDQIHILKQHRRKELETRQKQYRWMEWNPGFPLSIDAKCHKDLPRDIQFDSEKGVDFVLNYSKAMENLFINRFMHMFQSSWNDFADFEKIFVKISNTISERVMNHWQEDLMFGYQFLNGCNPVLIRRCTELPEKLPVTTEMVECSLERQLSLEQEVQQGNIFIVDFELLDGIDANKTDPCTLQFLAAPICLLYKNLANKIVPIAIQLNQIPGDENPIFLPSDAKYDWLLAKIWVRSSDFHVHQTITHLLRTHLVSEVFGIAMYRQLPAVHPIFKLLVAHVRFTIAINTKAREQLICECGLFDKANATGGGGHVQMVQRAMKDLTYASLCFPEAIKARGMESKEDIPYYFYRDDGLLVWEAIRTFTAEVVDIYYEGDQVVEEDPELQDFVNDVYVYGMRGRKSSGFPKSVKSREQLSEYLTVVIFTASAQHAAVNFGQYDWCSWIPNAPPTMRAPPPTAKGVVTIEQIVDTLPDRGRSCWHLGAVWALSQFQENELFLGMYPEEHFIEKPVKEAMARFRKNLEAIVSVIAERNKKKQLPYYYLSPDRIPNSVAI

[3] = biological target: T1, Polyunsaturated fatty acid 5-lipoxygenase; assay: Inhibition of 5-LO in ionophore A23187-stimulated human PMNL using arachidonic acid as substrate assessed as formation of LTB4, 5(S),12(S)-DiHETE, 5-H(p)ETE preincubated for 15 mins followed by substrate and ionophore addition measured after 10 mins by HPLC analysis
[4] = biological target: T2, Prostaglandin E synthase (Homo sapiens, UniProt O14684); assay: Inhibition of mPGES-1 in microsomal membranes isolated from interleukin-1beta-stimulated human A549 cells using PGH2 as substrate assessed as PGE2 formation preincubated for 15 mins followed by substrate addition measured after 1 min by RP-HPLC analysis; type: cell membranes
T2 sequence (O14684 whole entry): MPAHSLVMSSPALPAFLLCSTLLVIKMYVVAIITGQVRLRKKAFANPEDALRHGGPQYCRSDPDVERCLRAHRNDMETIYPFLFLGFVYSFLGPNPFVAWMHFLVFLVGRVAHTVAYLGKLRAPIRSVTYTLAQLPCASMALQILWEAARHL
Method in brief: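 A549 cells kept 16 h in DMEM with 2% FCS, then 1 ng/ml IL-1β for 72 h. Cells homogenized and sonicated, microsomes obtained by centrifugation at 10,000 × g then 174,000 × g. Microsomes in 0.1 M potassium phosphate pH 7.4 with 2.5 mM glutathione, preincubated 15 min with compound or 0.3% DMSO. 20 µM PGH₂ (final) for 1 min at 4 °C. Stopped with FeCl₂/citric acid containing 11β-PGE₂, solid-phase extraction, RP-HPLC with UV at 195 nm.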

[5] = biological target: T3, Polyunsaturated fatty acid 5-lipoxygenase (Homo sapiens) (UniProt P09917); assay: Inhibition of 5-LO in ionophore A23187-stimulated human PMNL using arachidonic acid as substrate assessed as remaining activity at 10 uM preincubated for 15 mins followed by substrate and ionophore addition measured after 10 mins by HPLC analysis relative to control
T3 sequence (whole entry): T1 sequence (P09917 whole entry)
Method in brief: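 Human PMNL isolated by dextran sedimentation, density-gradient centrifugation and hypotonic erythrocyte lysis. 5 × 10⁶ cells/ml in PBS pH 7.4 with 1 mg/ml glucose and 1 mM CaCl₂. Compounds preincubated 15 min at 37 °C, then ionophore A23187 plus 20 µM AA for 10 min at 37 °C. Stopped with methanol/HCl, PGB₁ internal standard. 5-LO metabolites analysed by HPLC. BWA4C used as control.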

[6] = biological target: T3, Polyunsaturated fatty acid 5-lipoxygenase (Homo sapiens); assay: Inhibition of recombinant human 5-LO expressed in Escherichia coli BL21 using arachidonic acid as substrate assessed as remaining activity at 10 uM preincubated for 5 to 10 mins followed by substrate addition measured after 10 mins by HPLC analysis relative to control
Method in brief: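 5-LO expressed in E. coli BL21 from pT3-5-LO plasmid at 37 °C, then partially purified. Enzyme with compound held 5–10 min at 4 °C, prewarmed 30 s at 37 °C. Reaction started with 2 mM CaCl₂ plus 20 µM AA, stopped after 10 min at 37 °C with ice-cold methanol. All-trans LTB₄ isomers and 5-H(P)ETE quantified by HPLC. BWA4C used as control.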

Row | Structure (SMILES) | IC50 [2] [nM] | IC50 [3] [nM] | IC50 [4] [nM] | Activity [5] [%] | Activity [6] [%] | EC50 [1] [nM]
1 | CC(C)C(C1=C(O)CC(C)(C)CC1=O)c1c(O)c(C(C2=C(O)CC(C)(C)CC2=O)C(C)C)c(O)c(C(C2=C(O)CC(C)(C)CC2=O)C(C)C)c1O (configuration not stated) | 2800 | > 10000 | 680 | 83.5 |  | 6200
2 | CC(C)CC(C1=C(O)C(C)(C)C(=O)C(C)(C)C1=O)c1c(O)c(C(=O)C(C)C)c(O)c(C(CC(C)C)C2=C(O)C(C)(C)C(=O)C(C)(C)C2=O)c1O (configuration not stated) | 4800 | 970 | 290 |  |  | 12200
3 | CC(C)C(C1=C(O)c2ccccc2C1=O)c1c(O)c(C(=O)c2ccccc2)c(O)c(C(C2=C(O)c3ccccc3C2=O)C(C)C)c1O (configuration not stated) |  |  |  |  |  | > 30000
4 | CC(C)CC(=O)c1c(O)c(C(CC(C)C)C2=C(O)C(C)(C)C(=O)C(C)(C)C2=O)c(O)c(C(CC(C)C)C2=C(O)C(C)(C)C(=O)C(C)(C)C2=O)c1O (configuration not stated) | 2700 | 660 | 220 |  |  | 19200
5 | CCCCCC(=O)c1c(O)c(C(CC(C)C)C2=C(O)CC(C)(C)CC2=O)c(O)c(C(CC(C)C)C2=C(O)CC(C)(C)CC2=O)c1O (configuration not stated) | 2900 | 7300 | 810 |  |  | 13100
6 | CC(=O)c1c(O)c(C(C2=C(O)CC(C)(C)CC2=O)C(C)C)c(O)c(C(C2=C(O)CC(C)(C)CC2=O)C(C)C)c1O (configuration not stated) | > 10000 | 8100 | 1100 |  | 69.3 | 7500
7 | CC(C)CC(=O)c1c(O)cc(O)c(C(CC(C)C)C2=C(O)C(C)(C)C(=O)C(C)(C)C2=O)c1O (configuration not stated) | 4600 | 1800 | 640 |  |  | > 30000
8 | O=C1C(C(c2ccccc2)c2c(O)c(C(=O)c3ccccc3)c(O)c(C(C3=C(O)c4ccccc4C3=O)c3ccccc3)c2O)=C(O)c2ccccc21 (configuration not stated) | 3000 | 1800 | 480 |  |  | > 30000
9 | CCCCCC(=O)c1c(O)c([C@@H](CC(C)C)C2=C(O)C(C)(C)C(=O)C(C)(C)C2=O)c(O)c([C@H](C2=C(O)C(C)(C)C(=O)C(C)(C)C2=O)C(C)C)c1O [MYRTUCOMMULONE H] | 6600 | 1300 | 300 |  |  | 21900
10 | CC(C)C(=O)c1c(O)cc(O)c(C(C2=C(O)C(C)(C)C(=O)C(C)(C)C2=O)C(C)C)c1O (configuration not stated) | > 10000 | 8100 | 820 |  | 82.5 | > 30000
11 | CCCCCC(=O)c1c(O)c(C(CC(C)C)C2=C(O)C(C)(C)C(=O)C(C)(C)C2=O)c(O)c(C(CC(C)C)C2=C(O)C(C)(C)C(=O)C(C)(C)C2=O)c1O (configuration not stated) | 3500 | 460 | 240 |  |  | 23500
12 | CCCCCC(=O)c1c(O)c(C(C2=C(O)CC(C)(C)CC2=O)C(C)C)c(O)c(C(C2=C(O)CC(C)(C)CC2=O)C(C)C)c1O (configuration not stated) | > 10000 | 2700 | 570 |  | 68.7 | 3700
13 | CC(C)C(=O)c1c(O)c(C(C2=C(O)c3ccccc3C2=O)c2ccccc2)c(O)c(C(C2=C(O)c3ccccc3C2=O)c2ccccc2)c1O (configuration not stated) | 730 | 1400 | 810 |  |  | > 30000
14 | CC(C)C(=O)c1c(O)c([C@@H](C2=C(O)C(C)(C)C(=O)C(C)(C)C2=O)C(C)C)c(O)c2c1OC1=C(C(=O)C(C)(C)C(=O)C1(C)C)[C@@H]2C(C)C | > 10000 | 980 | 490 |  | 82.3 | 3400
15 | CC(C)C(=O)c1c(O)c(C(C2=C(O)c3ccccc3C2=O)C(C)C)c(O)c(C(C2=C(O)c3ccccc3C2=O)C(C)C)c1O (configuration not stated) | 20000 |  |  |  |  | > 30000
16 | CC(C)C(C1=C(O)CC(C)(C)CC1=O)c1c(O)c(C(=O)c2ccccc2)c(O)c(C(C2=C(O)CC(C)(C)CC2=O)C(C)C)c1O (configuration not stated) | 8600 | > 10000 | 3500 | 66.1 |  | 4400
17 | CCCCCC(=O)c1c(O)c([C@H](C2=C(O)C(C)(C)C(=O)C(C)(C)C2=O)C(C)C)c(O)c([C@H](C2=C(O)C(C)(C)C(=O)C(C)(C)C2=O)C(C)C)c1O [MYRTUCOMMULONE F] | 7500 | 3100 | 600 |  |  | 2300

Further lines, with some results ahead:

Row | IC50 [2] [nM] | IC50 [3] [nM] | IC50 [4] [nM] | Activity [5] [%] | Activity [6] [%] | Structure (SMILES) | EC50 [1] [nM]
18 | 3100 | 1300 |  |  |  | CC(C)CC(=O)c1c(O)c(C(C2=C(O)c3ccccc3C2=O)C(C)C)c(O)c(C(C2=C(O)c3ccccc3C2=O)C(C)C)c1O (configuration not stated) | > 30000
19 | 1200 | 2100 | 650 |  |  | CC(C)CC(=O)c1c(O)c(C(C2=C(O)c3ccccc3C2=O)c2ccccc2)c(O)c(C(C2=C(O)c3ccccc3C2=O)c2ccccc2)c1O (configuration not stated) | > 30000
20 | 460 | 690 | 430 |  |  | CCCCCC(=O)c1c(O)c(C(C2=C(O)c3ccccc3C2=O)c2ccccc2)c(O)c(C(C2=C(O)c3ccccc3C2=O)c2ccccc2)c1O (configuration not stated) | > 30000
21 | 6200 | 1600 | 7900 |  |  | CC(C)C(=O)c1c(O)cc(O)c2c1OC1=C(C(=O)C(C)(C)C(=O)C1(C)C)[C@@H]2C(C)C | 8100
22 | 1700 | 1500 |  |  |  | CCCCCC(=O)c1c(O)c(C(C2=C(O)c3ccccc3C2=O)C(C)C)c(O)c(C(C2=C(O)c3ccccc3C2=O)C(C)C)c1O (configuration not stated) | > 30000
23 | > 10000 | > 10000 | > 10000 | 69.5 | 95 | CC(C)C(=O)c1c2c(c(O)c3c1OC1=C(C(=O)C(C)(C)C(=O)C1(C)C)C3C(C)C)C(C(C)C)C1=C(O2)C(C)(C)C(=O)C(C)(C)C1=O (configuration not stated) | 17100
24 | > 10000 | 1300 | 610 |  | 66.7 | CCCCCC(=O)c1c(O)c(C(C2=C(O)C(C)(C)C(=O)C(C)(C)C2=O)C(C)C)c(O)c2c1OC1=C(C(=O)C(C)(C)C(=O)C1(C)C)C2C(C)C (configuration not stated) | 2500
25 | 2500 | 1600 | 6400 |  |  | CCCCCC(=O)c1c(O)cc(O)c2c1OC1=C(C(=O)C(C)(C)C(=O)C1(C)C)C2C(C)C (configuration not stated) | 7400
26 | > 10000 | > 10000 | 5000 | 69.7 | 82.9 | CC(C)C(C1=C(O)C(C)(C)C(=O)C(C)(C)C1=O)c1c(O)c(C(=O)c2ccccc2)c(O)c(C(C2=C(O)C(C)(C)C(=O)C(C)(C)C2=O)C(C)C)c1O (configuration not stated) | > 30000
27 | > 10000 | 1600 | 390 |  | 72.8 | CCCCCC(=O)c1c(O)cc(O)c(C(C2=C(O)C(C)(C)C(=O)C(C)(C)C2=O)C(C)C)c1O (configuration not stated) | > 30000
28 | 25000 | 13000 | 2100 |  |  | CC(C)C(=O)c1c(O)c(C(C2=C(O)CC(C)(C)CC2=O)C(C)C)c(O)c(C(C2=C(O)CC(C)(C)CC2=O)C(C)C)c1O (configuration not stated) | 2000
